A value given as a limit tells only on which side of the number the result lay.

The nature of assay [1]: Displacement of [3H]CGP-12177 from beta1-adrenergic receptor in rat cerebral cortex after 60 mins by scintillation counting. The assay is classed as tissue-based. The method in brief:
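Radioligand binding on rat brain tissue membranes, run in 96-well format. Ki was calculated by the Cheng–Prusoff equation.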

Assay [2] concerns the target 5-hydroxytryptamine receptor 7 (Homo sapiens, UniProt P34969). The experiment in a line: Displacement of [3H]5-CT from human 5HT7b receptor expressed in HEK293 cells after 1 hr. The assay is classed as cell-based.
The target in assay [3] is 5-hydroxytryptamine receptor 6 (Homo sapiens, UniProt P50406). The experiment in a line: Displacement of [3H]LSD from human 5HT6 receptor expressed in HEK293 cells after 1 hr. The assay is classed as cell-based. (In general: In a radioligand displacement assay an active substance lowers the binding of a labelled ligand.)
Assay [4] has as its target T1, Adrenergic receptor alpha-1 (Rattus norvegicus, UniProt P15823+P23944+P43140).
T1 sequence (P15823 whole entry): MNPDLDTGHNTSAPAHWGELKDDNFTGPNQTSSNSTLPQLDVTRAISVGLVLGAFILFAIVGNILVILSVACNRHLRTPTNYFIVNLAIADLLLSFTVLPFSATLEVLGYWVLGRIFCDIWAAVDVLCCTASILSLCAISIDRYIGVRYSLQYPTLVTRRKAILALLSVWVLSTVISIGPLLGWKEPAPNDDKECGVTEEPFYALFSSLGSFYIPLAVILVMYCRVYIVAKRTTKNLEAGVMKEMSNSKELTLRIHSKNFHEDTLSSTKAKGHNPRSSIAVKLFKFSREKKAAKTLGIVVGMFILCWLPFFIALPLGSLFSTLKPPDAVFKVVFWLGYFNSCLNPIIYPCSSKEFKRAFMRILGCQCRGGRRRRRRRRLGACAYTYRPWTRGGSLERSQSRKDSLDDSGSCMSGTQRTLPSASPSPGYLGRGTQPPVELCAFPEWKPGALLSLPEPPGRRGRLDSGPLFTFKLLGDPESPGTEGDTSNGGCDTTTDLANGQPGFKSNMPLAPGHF
T1 sequence (P23944 whole entry): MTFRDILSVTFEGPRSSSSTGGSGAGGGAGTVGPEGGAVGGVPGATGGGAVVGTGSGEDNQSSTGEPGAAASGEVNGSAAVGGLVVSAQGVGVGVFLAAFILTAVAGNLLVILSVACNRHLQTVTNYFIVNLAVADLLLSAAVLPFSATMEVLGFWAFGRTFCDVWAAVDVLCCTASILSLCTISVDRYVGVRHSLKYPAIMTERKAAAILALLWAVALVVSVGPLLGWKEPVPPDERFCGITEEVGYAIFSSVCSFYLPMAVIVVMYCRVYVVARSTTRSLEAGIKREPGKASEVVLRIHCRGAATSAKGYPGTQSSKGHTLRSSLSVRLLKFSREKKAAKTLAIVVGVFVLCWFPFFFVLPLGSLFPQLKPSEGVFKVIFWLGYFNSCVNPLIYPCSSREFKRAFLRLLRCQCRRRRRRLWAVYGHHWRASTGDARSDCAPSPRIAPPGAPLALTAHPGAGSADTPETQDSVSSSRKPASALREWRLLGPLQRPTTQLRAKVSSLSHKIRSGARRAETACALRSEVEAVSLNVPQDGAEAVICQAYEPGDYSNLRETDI
T1 sequence (P43140 whole entry): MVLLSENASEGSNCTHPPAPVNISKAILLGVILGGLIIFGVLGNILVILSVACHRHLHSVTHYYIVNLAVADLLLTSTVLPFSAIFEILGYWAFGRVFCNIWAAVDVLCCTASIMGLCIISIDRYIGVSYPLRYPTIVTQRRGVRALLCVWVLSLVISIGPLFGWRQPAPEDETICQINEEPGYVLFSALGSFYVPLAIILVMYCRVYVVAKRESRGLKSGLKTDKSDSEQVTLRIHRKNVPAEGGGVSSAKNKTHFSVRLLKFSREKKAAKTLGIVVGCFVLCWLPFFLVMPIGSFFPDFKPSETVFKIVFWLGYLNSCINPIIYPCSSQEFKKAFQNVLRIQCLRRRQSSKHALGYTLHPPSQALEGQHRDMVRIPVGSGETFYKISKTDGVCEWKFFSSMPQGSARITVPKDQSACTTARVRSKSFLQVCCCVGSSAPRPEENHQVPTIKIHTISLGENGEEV
The experiment in a line: Displacement of [3H]prazosin from alpha1-adrenergic receptor in rat cerebral cortex after 30 mins by scintillation counting. The assay is classed as tissue-based. The method in brief:
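Radioligand binding on rat brain tissue membranes, run in 96-well format. [3H]prazosin was used for α1 (n = 2) and [3H]CGP-12177 for β1 (n = 2). Ki was calculated by the Cheng–Prusoff equation.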

Assay [5] deals with T2, 5-hydroxytryptamine receptor 1A (Homo sapiens, UniProt P08908).
T2 sequence (P08908 whole entry): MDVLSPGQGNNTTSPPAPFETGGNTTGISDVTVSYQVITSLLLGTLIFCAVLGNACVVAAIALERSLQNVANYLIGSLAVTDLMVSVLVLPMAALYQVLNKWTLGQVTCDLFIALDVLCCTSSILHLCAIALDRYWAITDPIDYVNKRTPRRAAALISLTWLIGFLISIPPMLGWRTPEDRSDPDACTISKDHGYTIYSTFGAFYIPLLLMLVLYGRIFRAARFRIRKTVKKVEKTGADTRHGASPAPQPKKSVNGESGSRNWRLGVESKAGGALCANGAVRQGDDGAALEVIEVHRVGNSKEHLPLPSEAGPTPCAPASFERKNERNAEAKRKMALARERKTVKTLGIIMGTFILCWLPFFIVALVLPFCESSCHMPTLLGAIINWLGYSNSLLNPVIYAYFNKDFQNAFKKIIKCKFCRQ
The experiment in a line: Displacement of [3H]8-OH-DPAT from human 5HT1A receptor expressed in HEK293 cells after 1 hr. The assay is classed as cell-based.

Sequence of 5-hydroxytryptamine receptor 6 (P50406 whole entry): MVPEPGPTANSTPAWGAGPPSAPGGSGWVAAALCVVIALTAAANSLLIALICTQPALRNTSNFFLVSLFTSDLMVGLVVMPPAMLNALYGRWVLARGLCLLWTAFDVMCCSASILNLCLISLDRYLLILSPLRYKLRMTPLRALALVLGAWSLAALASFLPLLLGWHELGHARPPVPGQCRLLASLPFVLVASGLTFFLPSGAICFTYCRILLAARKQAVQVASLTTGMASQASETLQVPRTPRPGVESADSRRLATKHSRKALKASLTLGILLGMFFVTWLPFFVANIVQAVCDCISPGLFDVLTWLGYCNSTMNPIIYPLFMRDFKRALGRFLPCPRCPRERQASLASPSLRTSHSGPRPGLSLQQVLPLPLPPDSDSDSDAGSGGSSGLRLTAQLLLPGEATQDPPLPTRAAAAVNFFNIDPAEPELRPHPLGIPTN
Sequence of 5-hydroxytryptamine receptor 7 (P34969 whole entry): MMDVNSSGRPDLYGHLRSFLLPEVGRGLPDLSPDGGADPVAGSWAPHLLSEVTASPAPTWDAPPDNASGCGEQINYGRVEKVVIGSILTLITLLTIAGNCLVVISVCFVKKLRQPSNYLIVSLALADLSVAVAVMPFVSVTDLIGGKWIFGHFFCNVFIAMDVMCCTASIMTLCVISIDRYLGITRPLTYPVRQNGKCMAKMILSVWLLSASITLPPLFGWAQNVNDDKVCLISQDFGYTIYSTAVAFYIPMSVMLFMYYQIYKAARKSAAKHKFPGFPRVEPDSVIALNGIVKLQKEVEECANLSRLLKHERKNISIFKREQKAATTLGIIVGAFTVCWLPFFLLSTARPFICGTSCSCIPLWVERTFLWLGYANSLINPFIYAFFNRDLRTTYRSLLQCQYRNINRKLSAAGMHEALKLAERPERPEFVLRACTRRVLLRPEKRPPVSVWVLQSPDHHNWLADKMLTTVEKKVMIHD

What is called Ki is the equilibrium dissociation constant of an inhibitor or competing ligand from its target. Lower therefore signals tighter binding. With `COc1ccc2c(=O)c3cc(CN4CCN(c5ccccc5OC)CC4)ccc3oc2c1.Cl`, the inhibitory constant (Ki) in assay [1] is more than 30 µM; in assay [2], 1.14 µM; in assay [3], 13.6 µM; in assay [4], 0.38 µM; in assay [5], 0.429 µM.
The corresponding values for `COc1ccccc1N1CCN(Cc2ccc3oc4ccccc4c(=O)c3c2)CC1.Cl` are more than 10 µM, 0.426 µM, 5.94 µM, 3.66 µM and 0.117 µM.

The values are drawn from ChEMBL document CHEMBL2401625, “Synthesis and evaluation of pharmacological properties of some new xanthone derivatives with piperazine moiety” (Bioorg Med Chem Lett, 2013).
